We go through 16 compounds from ChEMBL document CHEMBL4811231, “Discovery and structural optimization of 3-O-β-chacotriosyl oleanane-type triterpenoids as potent entry inhibitors of SARS-CoV-2 virus infections” (Eur J Med Chem, 2021).

A short description of series [1]: Cytotoxicity against human 293T/ACE2 cells measured after 48 hrs by MTT assay. Format: cell-based. The note with it: 293t/ace2, 48 h. The procedure, abridged:
(§1)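 MTT assay on monolayers of 293T-ACE2 or Vero-E6 cells. Cells were rinsed with PBS and exposed to compound for 48 h, then given 0.5 mg/mL MTT for 4 h at 37 °C. Formazan was dissolved in DMSO and absorbance read at 570 nm.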
On the technique in general: Tetrazolium assays rely on reduction of a dye to a coloured formazan, in cell work by metabolically active cells.

Series [2] in a line: Selectivity index, ratio of CC50 for cytotoxicity against human 293T/ACE2 cells to IC50 for SARS-CoV-2 spike glycoprotein S inhibition. The note with it: read-out: Selectivity Index. It counts as toxicity, cell-based.
Series [3] concerns Vero E6. As to the kind of experiment: Antiviral activity against SARS-CoV-2 Wuhan-HU-1 infection on African green monkey Vero E6 cells assessed by viral nucleoprotein expression at 0.55 to 15 uM measured after 48 hrs by DAPI staining based indirect immunoflourescence microscopy relative to control. Format: functional, cell-based. The note with it: Severe acute respiratory syndrome-related coronavirus, dose 0.55-15 µM.

Series [4] in a line: Antiviral activity against SARS-CoV-2 Wuhan-HU-1 preincubated for 1 hr with African green monkey VeroE6 cells assessed as inhibition of viral infection by measuring total RNA after 24 hrs by qPCR analysis. It counts as functional, cell-based, Vero E6. Particulars: Severe acute respiratory syndrome-related coronavirus, Wuhan-HU-1, Vero C1008; call rule not given here. Background: In qPCR the cycle at which signal appears reflects the starting amount.

For the next series, the system named is Vero C1008. As to the kind of experiment: Cytotoxicity against African Green monkey Vero E6 cells measured after 48 hrs by MTT assay. Format: cell-based. The note with it: chlorocebus sabaeus, vero c1008, 48 h. The gist of the method:
as §1

The nature of series [5]: Inhibition of SARS-CoV-2 spike glycoprotein S1 binding to human ACE2 receptor in co-transfected human HEK293T cells at 40 uM measured by Co-immunoprecipitation based Western blot assay. Format: cell-based, Severe acute respiratory syndrome-related coronavirus. The procedure, abridged: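 293T cells were co-transfected with ACE2-Flag and SARS-S plasmids, and total protein was extracted after 48 h. Lysates were immunoprecipitated overnight with protein A Sepharose and anti-Flag antibody (mouse IgG as control). Proteins were run on 10% PAGE and blotted with anti-Flag and anti-SARS-CoV-S antibodies plus an HRP secondary.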
Background: Immunoblotting shows a protein as a band on a membrane.

Series [6] is described as follows: Binding affinity to SARS-CoV-2 spike glycoprotein S1 measured by Surface plasmon resonance. On the set-up: species or system Severe acute respiratory syndrome-related coronavirus. The gist of the method:
(§2)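 Compound was immobilised on the chip by photo-crosslinking. Recombinant SARS-CoV-2 S-trimer, S1 or S2 protein was injected at a series of concentrations in PBST (0.1% Tween 20, pH 7.4) at 4 °C. Binding lasted 600 s and dissociation 360 s, at 0.5 µL/s. The chip was regenerated with glycine-HCl pH 2.0.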

Series [7] can be described thus: Binding affinity to SARS-CoV-2 spike glycoprotein S2 measured by Surface plasmon resonance. On the set-up: species or system Severe acute respiratory syndrome-related coronavirus. The gist of the method:
as §2

Series [8] concerns Vero E6. As to the kind of experiment: Inhibition of SARS-CoV-2 spike glycoprotein S2 in human HEK293T cells transfected with pAAV-IRES-GFP-SARS-CoV-2 S assessed as inhibition of membrane fusion to african green monkey Vero E6 cells […] pretreated at 2.5 to 20 uM for 30 mins measured after 24 hrs by cell-cell fusion based fluorescence microscopy. Particulars: Severe acute respiratory syndrome-related coronavirus, dose 2.5-20 µM. The gist of the method:
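Effector HEK-293T cells were transfected with pAAV-IRES-GFP-SARS-CoV-2 S, or with empty pAAV-IRES-GFP as vehicle. They were pretreated with compound for 30 min and overlaid on Vero-E6 target cells seeded 6 h earlier (20,000/well). After 24 h, three random fields were imaged by fluorescence microscopy.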

A word on the CC50: it is the concentration that lowers cell viability or growth by half. Compound `C[C@@H]1O[C@@H](O[C@H]2[C@H](O[C@H]3CC[C@]4(C)[C@H]5CC=C6[C@@H]7CC(C)(C)CC[C@]7(C(=O)Nc7ccccc7Cl)CC[C@@]6(C)[C@]5(C)CC[C@H]4C3(C)C)O[C@H](CO)[C@@H](O[C@@H]3O[C@@H](C)[C@H](O)[C@@H](O)[C@H]3O)[C@@H]2O)[C@H](O)[C@H](O)[C@H]1O` yielded a CC50 in [1] of 31.7 µM. In addition, in series [2], the selectivity ratio came to 5.06.

Turning to `C[C@@H]1O[C@@H](O[C@H]2[C@H](O[C@H]3CC[C@]4(C)[C@H]5CC=C6[C@@H]7CC(C)(C)CC[C@]7(C(=O)Nc7ccccc7)CC[C@@]6(C)[C@]5(C)CC[C@H]4C3(C)C)O[C@H](CO)[C@@H](O[C@@H]3O[C@@H](C)[C@H](O)[C@@H](O)[C@H]3O)[C@@H]2O)[C@H](O)[C@H](O)[C@H]1O`, half-maximal cytotoxicity in [1] (CC50) was put at 33.5 µM. Also, in series [2], the selectivity ratio came out at 1.85.

In the case of `COc1ccccc1NC(=O)[C@]12CCC(C)(C)C[C@H]1C1=CC[C@@H]3[C@@]4(C)CC[C@H](O[C@@H]5O[C@H](CO)[C@@H](O[C@@H]6O[C@@H](C)[C@H](O)[C@@H](O)[C@H]6O)[C@H](O)[C@H]5O[C@@H]5O[C@@H](C)[C@H](O)[C@@H](O)[C@H]5O)C(C)(C)[C@@H]4CC[C@@]3(C)[C@]1(C)CC2`, it took 31.2 µM to reach half-maximal cytotoxicity in series [1] (CC50). For the same compound, the selectivity ratio in series [2] is 5.64.

In turn, `C[C@@H]1O[C@@H](O[C@H]2[C@H](O[C@H]3CC[C@]4(C)[C@H]5CC=C6[C@@H]7CC(C)(C)CC[C@]7(C(=O)NCc7ccccc7Cl)CC[C@@]6(C)[C@]5(C)CC[C@H]4C3(C)C)O[C@H](CO)[C@@H](O[C@@H]3O[C@@H](C)[C@H](O)[C@@H](O)[C@H]3O)[C@@H]2O)[C@H](O)[C@H](O)[C@H]1O` registered a CC50 in [1] above 100 µM. For the same compound, the selectivity ratio in series [2] was above 15.8.

Turning to `C[C@@H]1O[C@@H](O[C@H]2[C@H](O[C@H]3CC[C@]4(C)[C@H]5CC=C6[C@@H]7CC(C)(C)CC[C@]7(C(=O)N(C)Cc7ccccc7)CC[C@@]6(C)[C@]5(C)CC[C@H]4C3(C)C)O[C@H](CO)[C@@H](O[C@@H]3O[C@@H](C)[C@H](O)[C@@H](O)[C@H]3O)[C@@H]2O)[C@H](O)[C@H](O)[C@H]1O`, the CC50 in series [1] turned out to be 37.6 µM. Moreover, in series [2], the selectivity ratio came out at 4.84.

In series [1], `C[C@@H]1O[C@@H](O[C@H]2[C@H](O[C@H]3CC[C@]4(C)[C@H]5CC=C6[C@@H]7CC(C)(C)CC[C@]7(C(=O)NCc7cccs7)CC[C@@]6(C)[C@]5(C)CC[C@H]4C3(C)C)O[C@H](CO)[C@@H](O[C@@H]3O[C@@H](C)[C@H](O)[C@@H](O)[C@H]3O)[C@@H]2O)[C@H](O)[C@H](O)[C@H]1O` showed a CC50 of 34.9 µM. For the same compound, in series [2], the selectivity ratio is 5.92.

In series [1], `C[C@@H]1O[C@@H](O[C@H]2[C@H](O[C@H]3CC[C@]4(C)[C@H]5CC=C6[C@@H]7CC(C)(C)CC[C@]7(C(=O)OCc7ccccc7)CC[C@@]6(C)[C@]5(C)CC[C@H]4C3(C)C)O[C@H](CO)[C@@H](O[C@@H]3O[C@@H](C)[C@H](O)[C@@H](O)[C@H]3O)[C@@H]2O)[C@H](O)[C@H](O)[C@H]1O` returned a 50% cytotoxic concentration (CC50) of 21.6 µM. Further, the selectivity ratio in series [2] came out at 1.29.

With `C[C@@H]1O[C@@H](O[C@H]2[C@H](O[C@H]3CC[C@]4(C)[C@H]5CC=C6[C@@H]7CC(C)(C)CC[C@]7(C(=O)NCCCc7ccccc7)CC[C@@]6(C)[C@]5(C)CC[C@H]4C3(C)C)O[C@H](CO)[C@@H](O[C@@H]3O[C@@H](C)[C@H](O)[C@@H](O)[C@H]3O)[C@@H]2O)[C@H](O)[C@H](O)[C@H]1O`, the 50% cytotoxic concentration (CC50) in [1] is above 100 µM. For the same compound, in series [2], the selectivity ratio is above 7.66.

Take `COc1ccc(NC(=O)[C@]23CCC(C)(C)C[C@H]2C2=CC[C@@H]4[C@@]5(C)CC[C@H](O[C@@H]6O[C@H](CO)[C@@H](O[C@@H]7O[C@@H](C)[C@H](O)[C@@H](O)[C@H]7O)[C@H](O)[C@H]6O[C@@H]6O[C@@H](C)[C@H](O)[C@@H](O)[C@H]6O)C(C)(C)[C@@H]5CC[C@@]4(C)[C@]2(C)CC3)cc1`: the CC50 in series [1] is above 100 µM. In addition, in [2], the selectivity ratio is above 10.

In series [1], `COc1cccc(NC(=O)[C@]23CCC(C)(C)C[C@H]2C2=CC[C@@H]4[C@@]5(C)CC[C@H](O[C@@H]6O[C@H](CO)[C@@H](O[C@@H]7O[C@@H](C)[C@H](O)[C@@H](O)[C@H]7O)[C@H](O)[C@H]6O[C@@H]6O[C@@H](C)[C@H](O)[C@@H](O)[C@H]6O)C(C)(C)[C@@H]5CC[C@@]4(C)[C@]2(C)CC3)c1` gave a CC50 above 100 µM. Besides, the selectivity ratio in [2] is above 12.

For the compound `C[C@@H]1O[C@@H](O[C@H]2[C@H](O[C@H]3CC[C@]4(C)[C@H]5CC=C6[C@@H]7CC(C)(C)CC[C@]7(C(=O)NCc7ccccc7F)CC[C@@]6(C)[C@]5(C)CC[C@H]4C3(C)C)O[C@H](CO)[C@@H](O[C@@H]3O[C@@H](C)[C@H](O)[C@@H](O)[C@H]3O)[C@@H]2O)[C@H](O)[C@H](O)[C@H]1O`, the cytotoxic concentration (CC50) in series [1] is above 100 µM. The selectivity ratio in series [2] is above 17.6.

As usually defined, the IC50 is the concentration that inhibits the measured activity by half. As usually defined, the Kd is the free concentration of one partner at which half of the binding sites on the other are occupied at equilibrium, for simple one-to-one binding. For `C[C@@H]1O[C@@H](O[C@H]2[C@H](O[C@H]3CC[C@]4(C)[C@H]5CC=C6[C@@H]7CC(C)(C)CC[C@]7(C(=O)NCc7ccccc7)CC[C@@]6(C)[C@]5(C)CC[C@H]4C3(C)C)O[C@H](CO)[C@@H](O[C@@H]3O[C@@H](C)[C@H](O)[C@@H](O)[C@H]3O)[C@@H]2O)[C@H](O)[C@H](O)[C@H]1O`, the CC50 in series [1] was above 100 µM. For the same compound, the selectivity ratio in series [2] was above 22.9. Moreover, the inhibition entry in the series on Vero E6 [3] and in the series on Vero E6 [8] was “Dose-Dependent Effect” throughout. The IC50 in series [4] stood at 0.97 µM. The Activity result with Vero C1008 is listed as “Non-Toxic”. For the same compound, the Kd entry is “Active” in [5], 3690 µM in [6] and 2.16 µM in [7].

In series [1], `C[C@@H]1O[C@@H](O[C@H]2[C@H](O[C@H]3CC[C@]4(C)[C@H]5CC=C6[C@@H]7CC(C)(C)CC[C@]7(C(=O)NCc7ccccc7Br)CC[C@@]6(C)[C@]5(C)CC[C@H]4C3(C)C)O[C@H](CO)[C@@H](O[C@@H]3O[C@@H](C)[C@H](O)[C@@H](O)[C@H]3O)[C@@H]2O)[C@H](O)[C@H](O)[C@H]1O` showed a CC50 above 100 µM. In [2], the selectivity ratio is above 8.51.

In series [1], `O=C(/C=C/c1ccc(O)c2oc(-c3ccc(O)c(O)c3)cc12)O[C@H](Cc1ccc(O)c(O)c1)C(=O)O` had a CC50 above 100 µM. In series [2], the selectivity ratio was above 26.

The compound `COc1ccccc1CNC(=O)[C@]12CCC(C)(C)C[C@H]1C1=CC[C@@H]3[C@@]4(C)CC[C@H](O[C@@H]5O[C@H](CO)[C@@H](O[C@@H]6O[C@@H](C)[C@H](O)[C@@H](O)[C@H]6O)[C@H](O)[C@H]5O[C@@H]5O[C@@H](C)[C@H](O)[C@@H](O)[C@H]5O)C(C)(C)[C@@H]4CC[C@@]3(C)[C@]1(C)CC2` showed a CC50 in series [1] of 33.4 µM. Besides, the selectivity ratio in [2] was determined as 2.

As to `C[C@@H]1O[C@@H](O[C@H]2[C@H](O[C@H]3CC[C@]4(C)[C@H]5CC=C6[C@@H]7CC(C)(C)CC[C@]7(C(=O)NCCc7ccccc7)CC[C@@]6(C)[C@]5(C)CC[C@H]4C3(C)C)O[C@H](CO)[C@@H](O[C@@H]3O[C@@H](C)[C@H](O)[C@@H](O)[C@H]3O)[C@@H]2O)[C@H](O)[C@H](O)[C@H]1O`, in [1], the half-maximal cytotoxic concentration (CC50) was above 100 µM. In addition, in series [2], the selectivity ratio is above 13.6.
